Consider two compounds from ChEMBL document CHEMBL4028902, “Azetidine and Piperidine Carbamates as Efficient, Covalent Inhibitors of Monoacylglycerol Lipase” (J Med Chem, 2017).

SMILES strings stand for the structures.

One series has as its target T1, Liver carboxylesterase 1 (Homo sapiens, UniProt P23141).
T1 sequence (P23141 whole entry): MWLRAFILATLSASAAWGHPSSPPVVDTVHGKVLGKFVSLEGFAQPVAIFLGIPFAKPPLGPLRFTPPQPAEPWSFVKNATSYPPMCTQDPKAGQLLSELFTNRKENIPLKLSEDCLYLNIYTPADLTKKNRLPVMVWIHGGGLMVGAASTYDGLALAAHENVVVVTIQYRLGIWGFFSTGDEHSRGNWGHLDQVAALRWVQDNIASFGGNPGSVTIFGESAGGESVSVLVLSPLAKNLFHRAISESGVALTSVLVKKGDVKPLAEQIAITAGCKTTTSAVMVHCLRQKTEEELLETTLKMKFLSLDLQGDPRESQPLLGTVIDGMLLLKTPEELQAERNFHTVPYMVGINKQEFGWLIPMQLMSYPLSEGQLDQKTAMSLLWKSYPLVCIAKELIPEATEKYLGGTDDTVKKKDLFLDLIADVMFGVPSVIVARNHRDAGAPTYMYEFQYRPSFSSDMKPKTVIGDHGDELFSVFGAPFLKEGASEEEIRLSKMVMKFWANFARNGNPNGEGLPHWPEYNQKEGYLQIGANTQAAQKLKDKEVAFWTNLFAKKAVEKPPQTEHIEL
The series can be described thus: Inhibition of human CES1 at 1 to 10 uM relative to control.

Series [1] in a line: Lipophilicity, log D of the compound. The format is physicochemical. To be noted: octanol/water.
Series [2] has as its target T2, Fatty-acid amide hydrolase 1 (Homo sapiens) (UniProt O00519).
T2 sequence (whole entry): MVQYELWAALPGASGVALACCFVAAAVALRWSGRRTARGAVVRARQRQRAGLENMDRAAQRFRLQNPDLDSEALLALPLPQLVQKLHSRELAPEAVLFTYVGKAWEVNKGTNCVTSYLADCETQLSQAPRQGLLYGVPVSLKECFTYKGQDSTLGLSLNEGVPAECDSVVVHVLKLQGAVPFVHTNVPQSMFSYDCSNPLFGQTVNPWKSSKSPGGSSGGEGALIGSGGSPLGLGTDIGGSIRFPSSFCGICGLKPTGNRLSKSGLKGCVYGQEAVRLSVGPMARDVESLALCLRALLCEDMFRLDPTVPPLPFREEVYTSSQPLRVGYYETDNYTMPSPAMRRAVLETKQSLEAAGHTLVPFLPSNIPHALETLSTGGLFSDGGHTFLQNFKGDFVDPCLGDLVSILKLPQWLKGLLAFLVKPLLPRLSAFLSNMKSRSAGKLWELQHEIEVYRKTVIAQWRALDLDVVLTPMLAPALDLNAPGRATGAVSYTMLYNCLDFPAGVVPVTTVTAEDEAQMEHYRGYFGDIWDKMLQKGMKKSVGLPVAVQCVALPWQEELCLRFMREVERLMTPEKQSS
As to the kind of experiment: Inhibition of human recombinant FAAH at 10 uM using arachidonoyl-AMC as substrate preincubated for 30 mins followed by substrate addition measured after 60 mins by fluorescence assay relative to control.

The target in series [3] is T3, Monoacylglycerol lipase ABHD6 (Homo sapiens) (UniProt Q9BV23).
T3 sequence (whole entry): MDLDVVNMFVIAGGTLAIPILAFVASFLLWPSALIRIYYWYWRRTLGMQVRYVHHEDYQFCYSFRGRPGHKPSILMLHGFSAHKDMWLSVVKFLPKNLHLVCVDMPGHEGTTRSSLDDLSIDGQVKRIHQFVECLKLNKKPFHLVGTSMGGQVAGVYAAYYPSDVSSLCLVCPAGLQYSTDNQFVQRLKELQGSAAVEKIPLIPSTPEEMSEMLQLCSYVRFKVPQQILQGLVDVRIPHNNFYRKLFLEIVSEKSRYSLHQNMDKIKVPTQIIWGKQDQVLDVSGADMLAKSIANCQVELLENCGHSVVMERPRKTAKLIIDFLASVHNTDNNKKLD
As to the kind of experiment: Inhibition of human ABHD6 at 1 to 10 uM relative to control.

The subject of a further series is Mus musculus. The series can be described thus: Time required for unbound brain concentration to reach above in vitro IC50 for recombinant human MAGL in C57Bl6 mouse at 10 mg/kg, sc. A digest of the protocol:
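Subcutaneous dosing of C57Bl6 mice in DMSO/Cremophor/saline (5:5:90). Plasma (NaF/K2EDTA tubes) and cerebellum collected at 0.5–24 h, 3 mice per time point. Cerebellum diluted 1:4 (w/v) with water and homogenized; samples deproteinated with methanol/acetonitrile plus internal standard, then HPLC-MS/MS. LLOQ 1.0 ng/mL plasma, 0.5 ng/mL brain homogenate. PK parameters by noncompartmental analysis.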

For series [4], the target named is T4, Monoglyceride lipase (Homo sapiens) (UniProt Q99685).
T4 sequence (whole entry): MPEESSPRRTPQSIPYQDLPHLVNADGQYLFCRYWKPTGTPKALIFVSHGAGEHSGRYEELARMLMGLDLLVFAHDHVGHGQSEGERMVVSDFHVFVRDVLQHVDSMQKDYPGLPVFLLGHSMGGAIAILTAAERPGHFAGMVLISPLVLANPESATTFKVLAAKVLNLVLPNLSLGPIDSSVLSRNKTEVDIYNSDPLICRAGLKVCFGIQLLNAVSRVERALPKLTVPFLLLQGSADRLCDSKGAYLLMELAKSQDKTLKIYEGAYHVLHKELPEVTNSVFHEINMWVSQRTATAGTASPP
As to the kind of experiment: Inhibition of human recombinant MAGL at 1 to 10 uM using 7-HCA as substrate preincubated for 30 mins followed by substrate addition measured after 60 mins by fluorescence assay relative to control.

In another series the target is T5, Cocaine esterase (Homo sapiens, UniProt O00748).
T5 sequence (O00748 whole entry): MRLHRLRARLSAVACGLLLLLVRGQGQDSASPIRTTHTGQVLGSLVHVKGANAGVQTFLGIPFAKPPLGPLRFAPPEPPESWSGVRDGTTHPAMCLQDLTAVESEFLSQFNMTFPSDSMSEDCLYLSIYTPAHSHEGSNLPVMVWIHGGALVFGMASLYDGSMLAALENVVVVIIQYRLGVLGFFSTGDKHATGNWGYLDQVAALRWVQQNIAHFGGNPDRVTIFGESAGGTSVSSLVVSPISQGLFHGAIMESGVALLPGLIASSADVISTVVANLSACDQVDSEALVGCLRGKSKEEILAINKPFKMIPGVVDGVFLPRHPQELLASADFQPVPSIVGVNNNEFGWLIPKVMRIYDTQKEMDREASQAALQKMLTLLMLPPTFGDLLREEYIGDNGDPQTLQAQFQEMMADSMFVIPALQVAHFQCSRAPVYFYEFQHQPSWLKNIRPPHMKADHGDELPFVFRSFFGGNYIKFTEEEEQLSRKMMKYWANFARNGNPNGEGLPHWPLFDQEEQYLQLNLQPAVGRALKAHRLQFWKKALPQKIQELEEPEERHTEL
As to the kind of experiment: Inhibition of human CES2 at 1 to 10 uM relative to control.

Another series addresses T6, Monoglyceride lipase (Homo sapiens, UniProt Q99685).
T6 sequence (Q99685 whole entry): T4 sequence (whole entry)
As to the kind of experiment: Inhibition of human recombinant MAGL using 7-HCA as substrate preincubated for 30 mins followed by substrate addition measured after 60 mins by fluorescence assay. In outline: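 Reaction started with 7-HCA (5 μM final), run 60 min, fluorescence Ex/Em 340/465. Percent inhibition versus no-compound and full-inhibition controls; IC50 from four-parameter fit.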

With `O=C(OC(C(F)(F)F)C(F)(F)F)N1CC(c2ccn(-c3ccccc3)n2)C1`, the “inhibition (INH)” value on Liver carboxylesterase 1 and on Cocaine esterase was over 70% each time. The logD in series [1] amounted to 4.3. In addition, the inhibition in series [2], in series [3] and in series [4] was over 70% each time. Further, the Time in the series with Mus musculus worked out at 8 h. For the same compound, on Monoglyceride lipase, the IC50 came out at 0.18 nM.

Regarding `O=C(OC(C(F)(F)F)C(F)(F)F)N1CCC(c2ccn(-c3ccccc3)n2)CC1`, the inhibition in series [2], in series [3] and in series [4] was over 70% throughout. Further, the “inhibition (INH)” value at Cocaine esterase is over 70%. In addition, the IC50 on Monoglyceride lipase amounted to 2 nM.
